These results are taken from ChEMBL document CHEMBL1146048, “Imidazo[1,2-a]pyrazin-8-ones, imidazo[1,2-d][1,2,4]triazin-8-ones and imidazo[2,1-f][1,2,4]triazin-8-ones as alpha2/alpha3 subtype selective GABA A agonists for the treatment of anxiety” (Bioorg Med Chem Lett, 2006).

Structures are written as SMILES. Activity calls are given as the source filed them. The calls are words filed in the database; no cut-off is given here.

Usually Ki stands for a measure of affinity in units of concentration, obtained from inhibition or displacement. One may read the clearance as a measure of how efficiently the substance is removed, as volume per time. A lower clearance goes with a low capacity for elimination. One may read the bioavailability as the share of a dose that reaches the circulation, judged against a reference dose that is usually intravenous. The low end stands for poor availability, the high end for good availability. For orientation: half-life means the time in which the quantity being followed falls by half. A high value points to slow decline.

The target in data set [1] is GABA-A receptor; alpha-1/beta-3/gamma-2 (Homo sapiens) (UniProt P14867+P18507+P28472). In words: Efficacy against human recombinant GABA-Aalpha1 receptor plus beta-3-gamma-2 expressed in L(tk-) cells by whole cell patch clamp method. The data set is classed as functional, cell-based. The gist of the method:
(§1)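 Whole-cell patch clamp on L(tk-) cells stably expressing α1β3γ2 or α3β3γ2 GABAA receptors. Test compound modulation of current evoked by a sub-maximal (EC20) GABA concentration. Means of at least seven independent experiments.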
For orientation: In patch-clamp work, channel activity is measured electrically.

For data set [2], the target named is T1, GABA-A receptor; alpha-3/beta-3/gamma-2 (Homo sapiens, UniProt P18507+P28472+P34903).
T1 sequence (P18507 whole entry): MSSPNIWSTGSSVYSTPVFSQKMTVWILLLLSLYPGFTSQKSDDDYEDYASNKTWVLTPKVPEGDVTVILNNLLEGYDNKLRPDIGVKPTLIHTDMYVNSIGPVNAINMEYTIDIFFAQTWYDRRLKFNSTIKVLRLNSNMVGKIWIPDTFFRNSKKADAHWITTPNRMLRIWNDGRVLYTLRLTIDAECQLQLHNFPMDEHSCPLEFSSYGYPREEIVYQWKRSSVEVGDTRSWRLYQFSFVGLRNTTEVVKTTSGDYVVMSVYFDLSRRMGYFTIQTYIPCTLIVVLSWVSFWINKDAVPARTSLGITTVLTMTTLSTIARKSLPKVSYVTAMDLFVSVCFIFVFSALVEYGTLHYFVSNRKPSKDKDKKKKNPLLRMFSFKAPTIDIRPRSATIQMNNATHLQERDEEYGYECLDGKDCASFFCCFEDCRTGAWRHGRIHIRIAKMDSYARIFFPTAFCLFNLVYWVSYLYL
T1 sequence (P28472 whole entry): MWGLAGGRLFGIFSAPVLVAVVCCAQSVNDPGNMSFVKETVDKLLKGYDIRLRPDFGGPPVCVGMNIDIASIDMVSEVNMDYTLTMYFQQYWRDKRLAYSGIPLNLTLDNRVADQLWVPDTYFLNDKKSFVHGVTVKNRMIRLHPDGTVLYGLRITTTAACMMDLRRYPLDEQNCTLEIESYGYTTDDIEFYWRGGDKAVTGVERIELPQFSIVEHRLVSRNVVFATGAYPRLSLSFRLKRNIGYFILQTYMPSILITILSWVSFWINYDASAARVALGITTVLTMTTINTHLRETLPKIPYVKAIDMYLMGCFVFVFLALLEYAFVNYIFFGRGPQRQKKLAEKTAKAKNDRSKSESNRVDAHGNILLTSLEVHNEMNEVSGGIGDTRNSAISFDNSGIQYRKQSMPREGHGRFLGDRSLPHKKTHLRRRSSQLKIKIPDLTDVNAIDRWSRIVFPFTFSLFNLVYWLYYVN
T1 sequence (P34903 whole entry): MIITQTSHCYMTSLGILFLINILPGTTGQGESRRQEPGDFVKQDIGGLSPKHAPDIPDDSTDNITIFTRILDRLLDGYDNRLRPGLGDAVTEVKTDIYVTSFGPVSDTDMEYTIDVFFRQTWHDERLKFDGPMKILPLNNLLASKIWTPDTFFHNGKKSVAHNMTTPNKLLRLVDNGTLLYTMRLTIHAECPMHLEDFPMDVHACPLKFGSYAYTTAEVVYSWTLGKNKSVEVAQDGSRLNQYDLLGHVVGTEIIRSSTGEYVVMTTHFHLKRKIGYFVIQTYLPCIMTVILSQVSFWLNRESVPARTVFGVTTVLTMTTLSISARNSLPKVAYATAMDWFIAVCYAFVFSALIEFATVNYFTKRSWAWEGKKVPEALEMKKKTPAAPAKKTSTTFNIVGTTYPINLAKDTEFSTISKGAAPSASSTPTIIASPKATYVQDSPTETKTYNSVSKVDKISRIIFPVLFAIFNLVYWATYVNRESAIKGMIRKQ
In words: Displacement of [3H]Ro-151788 from human recombinant GABA-Aalpha3 receptor plus beta3gamma2. The data set is classed as protein-complex assay. The gist of the method: (§2)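 Stably expressed human recombinant αxβ3γ2 GABAA receptors (x = 1, 3 or 5), benzodiazepine site. Competition against 1.8 nM [3H]Ro15-1788. IC50 for inhibition of binding converted to Ki by Cheng–Prusoff. Mean of 3–6 determinations.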
On the technique in general: Displacement assays read how much labelled ligand stays bound in the presence of the test substance.

For data set [3], the target named is T2, GABA-A receptor; alpha-5/beta-3/gamma-2 (Homo sapiens, UniProt P18507+P28472+P31644).
T2 sequence (P18507 whole entry): T1 sequence (P18507 whole entry)
T2 sequence (P28472 whole entry): T1 sequence (P28472 whole entry)
T2 sequence (P31644 whole entry): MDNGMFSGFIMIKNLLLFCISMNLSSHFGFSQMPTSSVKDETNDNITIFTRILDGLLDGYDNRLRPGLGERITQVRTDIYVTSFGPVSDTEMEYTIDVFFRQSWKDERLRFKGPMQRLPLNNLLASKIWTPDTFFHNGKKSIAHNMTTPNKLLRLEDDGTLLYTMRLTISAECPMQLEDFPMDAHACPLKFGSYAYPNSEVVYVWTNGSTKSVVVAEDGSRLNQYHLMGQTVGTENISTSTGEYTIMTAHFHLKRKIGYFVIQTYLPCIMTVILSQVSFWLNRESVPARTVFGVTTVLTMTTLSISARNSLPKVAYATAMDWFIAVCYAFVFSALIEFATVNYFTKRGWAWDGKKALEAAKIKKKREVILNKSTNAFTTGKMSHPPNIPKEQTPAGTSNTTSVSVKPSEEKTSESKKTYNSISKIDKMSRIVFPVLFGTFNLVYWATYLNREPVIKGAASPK
The experiment in a line: Displacement of [3H]Ro-151788 from human recombinant GABA-Aalpha5 receptor plus beta3gamma2. Format: protein-complex assay. In short, it runs like this:
as §2

Data set [4] has as its target GABA-A receptor; alpha-3/beta-3/gamma-2 (Homo sapiens) (UniProt P18507+P28472+P34903). In words: Efficacy against human recombinant GABA-Aalpha3 receptor plus beta-3-gamma-2 expressed in L(tk-) cells by whole cell patch clamp method. Format: functional, cell-based. In short, it runs like this: as §1
The target in data set [5] is T3, GABA-A receptor; alpha-1/beta-3/gamma-2 (Homo sapiens, UniProt P14867+P18507+P28472).
T3 sequence (P14867 whole entry): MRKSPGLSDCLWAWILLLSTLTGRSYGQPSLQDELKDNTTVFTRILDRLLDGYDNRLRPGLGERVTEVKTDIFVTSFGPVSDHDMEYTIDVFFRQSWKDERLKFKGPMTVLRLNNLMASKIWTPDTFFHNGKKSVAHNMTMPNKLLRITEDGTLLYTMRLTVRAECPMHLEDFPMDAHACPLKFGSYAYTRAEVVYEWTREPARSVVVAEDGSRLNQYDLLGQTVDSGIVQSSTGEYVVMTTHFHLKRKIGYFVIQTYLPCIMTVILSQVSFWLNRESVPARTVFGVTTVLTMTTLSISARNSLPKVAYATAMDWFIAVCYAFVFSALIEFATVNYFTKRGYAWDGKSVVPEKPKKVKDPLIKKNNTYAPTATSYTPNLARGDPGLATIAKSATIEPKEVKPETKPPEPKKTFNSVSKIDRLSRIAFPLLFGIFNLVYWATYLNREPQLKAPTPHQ
T3 sequence (P18507 whole entry): T1 sequence (P18507 whole entry)
T3 sequence (P28472 whole entry): T1 sequence (P28472 whole entry)
The experiment in a line: Displacement of [3H]Ro-151788 from human recombinant GABA-Aalpha1 receptor plus beta3gamma2. Format: protein-complex assay. The gist of the method:
as §2

The nature of data set [6]: Plasma clearance in rat. Format: ADME, organism-based.
The target in data set [7] is T4, GABA-A receptor; anion channel (Rattus norvegicus) (UniProt O09028+P15431+P18506+P18508+P19969+P20236+P23574+P23576+P28471+P28473+P30191+P62813+P63079+P63138+Q91ZM7+Q9ES14). In words: Receptor occupancy at BZ site of GABA-Aalpha receptor in rat at 3 mg/kg, po. Format: functional, organism-based. Also on record: dose 3 mg/kg.
The subject of data set [8] is Rattus norvegicus. In words: Activity in rat beam walking assay at 100 mg/kg, po. Format: functional, organism-based. Set-up: dose 100 mg/kg.
Data set [9] concerns Rattus norvegicus. In words: Anxiolytic activity in rat elevated plus maze assay at 3 mg/kg, po. The data set is classed as functional, organism-based. Set-up: dose 3 mg/kg.
Data set [10] in a line: Bioavailability in rat. Format: ADME, organism-based. The note with it: in vivo.
The target in data set [11] is GABA-A receptor; alpha-5/beta-3/gamma-2 (Homo sapiens) (UniProt P18507+P28472+P31644). In words: Efficacy against human recombinant GABA-Aalpha5 receptor plus beta-3-gamma-2 expressed in L(tk-) cells by whole cell patch clamp method. Format: functional, cell-based. In short, it runs like this:
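Human α5β3γ2 GABA-A receptors stably expressed in L(tk-) cells; whole-cell patch clamp recording. Test compound applied against the current evoked by a sub-maximal GABA concentration (EC20), and efficacy expressed as the change in that current. Values are means of at least seven independent experiments.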

Data set [12] concerns the target T4, GABA-A receptor; anion channel (Rattus norvegicus). The experiment in a line: Displacement of [3H]Ro-151788 from GABA-Aalpha receptor in rat po. The data set is classed as functional.
A short description of data set [13]: Half life in rat. Format: ADME, organism-based. The following applies: in vivo.

On to `Cn1ccn2c(-c3ccc(F)c(-c4ccccc4C#N)c3)cnc2c1=O`, for which the values for the Efficacy in data set [1] and in [4] were 27% and 51%, respectively. For the same compound, the inhibition constant (Ki) turned out to be 0.7 nM in data set [2], 0.1 nM in [3] and 0.53 nM in [5].

For the compound `CCn1ccn2c(-c3ccc(F)c(-c4ccc(F)cc4C#N)c3)cnc2c1=O`, the clearance in data set [6] was 17 mL/min/kg. In addition, the Efficacy is -8% in data set [1], 43% in data set [4] and -4% in [11]. Further, the Ki in data set [2] came to 0.9 nM; in data set [3] it was 0.15 nM; in data set [5] it was 0.28 nM. For the same compound, the Activity in [7] was 86%. Besides, the outcome in the data set on Rattus norvegicus [8] was inactive. In addition, in the data set on Rattus norvegicus [9], the result was Active. The bioavailability in data set [10] came to 38%. The same compound registered an ID50 in [12] of 0.7 mg/kg. Moreover, in data set [13], the half-life is 5 h.

For the compound `CC(C)(O)c1cnn2c(-c3ccc(F)c(-c4c(F)cccc4C#N)c3)cnc2n1`, the Efficacy in data set [1] was determined as 4%; in data set [4], 65%; in data set [11], 44%. The figures for the Ki in data set [2], in [3] and in data set [5] were 1.5 nM, 0.9 nM and 0.6 nM, respectively.

Take `Cn1cnn2c(-c3ccc(F)c(-c4ccc(F)cc4C#N)c3)cnc2c1=O`: the Efficacy in data set [1] is -46%. Moreover, the Ki came out at 4.6 nM in data set [2], 4.8 nM in data set [3] and 2.5 nM in data set [5].

Consider `Cn1ccn2c(-c3ccc(F)c(-c4ccc(F)cc4C#N)c3)cnc2c1=O`, for which the results for the Efficacy in [1] and in data set [4] were -27% and 44%, respectively. Also, the Ki in [2] was 1.9 nM; in data set [3], 0.39 nM; in [5] it was 0.7 nM.

With `Cn1ccn2c(-c3ccc(F)c(-c4c(F)cccc4C#N)c3)cnc2c1=O`, the Efficacy in data set [1] was found to be 3%; in data set [4], 28%. The Ki stood at 0.59 nM in data set [2], 0.19 nM in [3] and 0.16 nM in data set [5].

On to `CC(C)(O)c1ccn2c(-c3ccc(F)c(-c4cccnc4)c3)cnc2n1`, for which the inhibition constant (Ki) was found to be 0.52 nM in data set [3] and 1.4 nM in data set [5].

With `CCn1ncn2c(-c3ccc(F)c(-c4ccc(F)cc4C#N)c3)cnc2c1=O`, the Efficacy in data set [1] is -19%; in data set [4], -7%. For the same compound, the inhibition constant (Ki) in data set [2] came out at 3.4 nM; in data set [3] it was 0.95 nM; in data set [5], 2.4 nM.

For `Cn1ncn2c(-c3ccc(F)c(-c4ccc(F)cc4C#N)c3)cnc2c1=O`, the Efficacy was -9% in [1] and 1% in [4]. The inhibitory constant (Ki) in data set [2] was found to be 4.7 nM; in [3], 2.3 nM; in data set [5], 6.5 nM.
